# What was measured:
# Type in all cases: protein assay
# Heart phosphodiesterase [1] = target: T1, Heart phosphodiesterase (Bos taurus, UniProt Q01061+P14100+E1BN64); experiment: Inhibition of cAMP phosphodiesterase in bovine heart; conditions: for IC50: read-out: I50
# Summary of the method: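 I50 taken from a plot of uninhibited over inhibited velocity (V0/V) against inhibitor concentration, read where V0/V = 2. At least five inhibitor concentrations giving 25–75% inhibition were tested per inhibitor.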
# Heart phosphodiesterase [2] = target: T1, Heart phosphodiesterase; experiment: Inhibition of bovine heart cAMP-phosphodiesterase (Insoluble)
# [3] = target: Heart phosphodiesterase (Bos taurus) (UniProt Q01061+P14100+E1BN64); experiment: Percent inhibition of bovine heart cAMP-phosphodiesterase at 10-20 uM
Structure (SMILES),I50 (Heart phosphodiesterase [2]),I50 (Heart phosphodiesterase [1]),other results
CCC1C(=O)N(CC)c2sc3ccccc3[n+]2C1=O (stereo not given),,,IC50 (Heart phosphodiesterase [1]): 153 µM
COC(=O)c1cc(=O)n2c(sc3ccccc32)c1C(=O)OC,Insoluble,,
CC(C)C1C(=O)N(CC2CC2)c2sc3ccccc3[n+]2C1=O (stereo not given),Insoluble,,
CCC1C(=O)N=C2Sc3ccccc3N2C1=O (stereo not given),,467 µM,
Cn1c(=O)c2nc[nH]c2n(C)c1=O [THEOPHYLLINE],,,IC50 (Heart phosphodiesterase [1]): 412 µM

# Further lines, with some results ahead:
I50 (Heart phosphodiesterase [2]),I50 (Heart phosphodiesterase [1]),Structure (SMILES),other results
,8 µM,CCOc1ccc2c(c1)sc1[n+]2C(=O)C(CC)C(=O)N1CC1CCCCC1 (stereo not given),inhibition [3]: 40%
,69 µM,CCOc1ccc2c(c1)sc1[n+]2C(=O)C(CC)C(=O)N1CC1CC1 (stereo not given),
,102 µM,CCC1C(=O)N(CC2CCCC2)c2sc3ccccc3[n+]2C1=O (stereo not given),
Insoluble,,CCC1C(=O)N(CC2CC2)c2sc3cc(C)c(C)cc3[n+]2C1=O (stereo not given),
